Data taken from ChEMBL document CHEMBL1687785, “ampG gene of Pseudomonas aeruginosa and its role in β-lactamase expression” (2010).
Values after ≈ are worked out from the molar mass of the structure shown.

What was measured:
Format in all cases: functional
[1] = system: Pseudomonas aeruginosa; test: Antimicrobial activity against ampG deficient Pseudomonas aeruginosa PAK harboring pUCP24 conferring resistance to gentamycin after 16 to 20 hrs by broth microdilution method
Outline: (§1)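 CLSI broth microdilution in Mueller-Hinton broth, serial 2-fold antibiotic dilutions. Inoculum about 10^4 cells per well, taken from starter cultures grown to OD600 0.5. MIC was the lowest antibiotic concentration preventing growth after 16 to 20 h at 37°C. Each MIC was determined in triplicate.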

[2] = system: Pseudomonas aeruginosa; test: Antimicrobial activity against ampG deficient Pseudomonas aeruginosa PAK harboring pUCP24 conferring resistance to gentamycin after 16 to 20 hrs by broth microdilution method in presence of 120 uM carbonyl cyanide m-chlorophenyl-hydrazone
Outline: (§2)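 CLSI broth microdilution in Mueller-Hinton broth with serial antibiotic dilutions. CCCP was added from a 10 mM DMSO stock to 120 μM final, then the bacterial culture was added as inoculum (about 10^4 cells from OD600 0.5 starter cultures). MIC was the lowest concentration preventing growth after 16 to 20 h at 37°C, run in triplicate.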

[3] = system: Pseudomonas aeruginosa; test: Antimicrobial activity against Pseudomonas aeruginosa PAO1 after 16 to 20 hrs by broth microdilution method in presence of 120 uM carbonyl cyanide m-chlorophenyl-hydrazone
Outline: (§3)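 CLSI broth microdilution in Mueller-Hinton broth with CCCP added from a 10 mM DMSO stock to 120 μM final, alongside 2-fold serial antibiotic dilutions. Inoculum from starter cultures grown to OD600 0.5. MIC is the lowest concentration preventing growth after 16-20 h at 37°C. Triplicate.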

[4] = system: Escherichia coli; test: Antimicrobial activity against tetracycline resistant Escherichia coli SNO301-1 harboring pEC1C carrying ampC, ampR from Enterobacter cloacae after 16 to 20 hrs by broth microdilution method
Outline: (§4)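 CLSI broth microdilution: serial 2-fold β-lactam dilutions in Mueller-Hinton broth, inoculum about 10^4 cells from starter cultures at OD600 0.5; MIC read as lowest concentration preventing growth after 16 to 20 h at 37°C; triplicate determinations.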

[5] = system: Pseudomonas aeruginosa; test: Antimicrobial activity against ampG, ampGh1 deficient Pseudomonas aeruginosa PAK after 16 to 20 hrs by broth microdilution method in presence of 120 uM carbonyl cyanide m-chlorophenyl-hydrazone; outline: as §2
[6] = system: Pseudomonas aeruginosa; test: Antimicrobial activity against ampD, ampDh2, ampDh3 and ampG deficient Pseudomonas aeruginosa PAO1 harboring pUCP24 conferring resistance to gentamycin after 16 to 20 hrs by broth microdilution method in presence of 120 uM carbonyl cyanide m-chlorophenyl-hydrazone; outline: as §2
[7] = system: Pseudomonas aeruginosa; test: Antimicrobial activity against ampG deficient Pseudomonas aeruginosa PAK after 16 to 20 hrs by broth microdilution method in presence of 120 uM carbonyl cyanide m-chlorophenyl-hydrazone; outline: as §2
[8] = system: Pseudomonas aeruginosa; test: Antimicrobial activity against Pseudomonas aeruginosa PAK after 16 to 20 hrs by broth microdilution method in presence of 120 uM carbonyl cyanide m-chlorophenyl-hydrazone; outline: as §3
[9] = system: Pseudomonas aeruginosa; test: Antimicrobial activity against ampD, ampDh2, ampDh3 and ampG deficient Pseudomonas aeruginosa PAO1 after 16 to 20 hrs by broth microdilution method in presence of 120 uM carbonyl cyanide m-chlorophenyl-hydrazone; outline: as §2
[10] = system: Pseudomonas aeruginosa; test: Antimicrobial activity against ampG, ampGh1 deficient Pseudomonas aeruginosa PAO1 after 16 to 20 hrs by broth microdilution method; outline: as §1
[11] = system: Pseudomonas aeruginosa; test: Antimicrobial activity against ampD, ampDh2, ampDh3 deficient Pseudomonas aeruginosa PAO1 after 16 to 20 hrs by broth microdilution method in presence of 120 uM carbonyl cyanide m-chlorophenyl-hydrazone; outline: as §2
[12] = system: Pseudomonas aeruginosa; test: Antimicrobial activity against ampG deficient Pseudomonas aeruginosa PAO1 harboring pUCP24 conferring resistance to gentamycin after 16 to 20 hrs by broth microdilution method; outline: as §1
[13] = system: Pseudomonas aeruginosa; test: Antimicrobial activity against ampG deficient Pseudomonas aeruginosa PAK after 16 to 20 hrs by broth microdilution method; outline: as §1
[14] = system: Pseudomonas aeruginosa; test: Antimicrobial activity against ampD, ampDh2, ampDh3 and ampGh1 deficient Pseudomonas aeruginosa PAO1 after 16 to 20 hrs by broth microdilution method in presence of 120 uM carbonyl cyanide m-chlorophenyl-hydrazone; outline: as §2
[15] = system: Pseudomonas aeruginosa; test: Antimicrobial activity against Pseudomonas aeruginosa PAK after 16 to 20 hrs by broth microdilution method
Outline: (§5)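 CLSI broth microdilution: 2-fold serial antibiotic dilutions in Mueller-Hinton broth, inoculated with about 10^4 cells per 100 μl from starter cultures grown to OD600 0.5. MIC is the lowest concentration preventing growth after 16-20 h at 37°C. Triplicate.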

[16] = system: Pseudomonas aeruginosa; test: Antimicrobial activity against ampGh1 deficient Pseudomonas aeruginosa PAK after 16 to 20 hrs by broth microdilution method in presence of 120 uM carbonyl cyanide m-chlorophenyl-hydrazone; outline: as §2
[17] = system: Pseudomonas aeruginosa; test: Antimicrobial activity against ampG deficient Pseudomonas aeruginosa PAO1 after 16 to 20 hrs by broth microdilution method in presence of 120 uM carbonyl cyanide m-chlorophenyl-hydrazone; outline: as §2
[18] = system: Pseudomonas aeruginosa; test: Antimicrobial activity against ampD, ampDh2, ampDh3 and ampGh1 deficient Pseudomonas aeruginosa PAO1 after 16 to 20 hrs by broth microdilution method; outline: as §1
[19] = system: Pseudomonas aeruginosa; test: Antimicrobial activity against ampGh1 deficient Pseudomonas aeruginosa PAO1 after 16 to 20 hrs by broth microdilution method in presence of 120 uM carbonyl cyanide m-chlorophenyl-hydrazone
Outline: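 Serial 2-fold dilutions of β-lactam in Mueller-Hinton broth with CCCP added from a 10 mM DMSO stock to 120 μM final; inoculum about 10^4 cells from cultures grown to OD600 0.5; MIC taken as lowest concentration preventing growth after 16 to 20 h at 37°C; triplicate.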

[20] = system: Pseudomonas aeruginosa; test: Antimicrobial activity against ampG deficient Pseudomonas aeruginosa PAO1 harboring pZY0901 conferring resistance to gentamycin after 16 to 20 hrs by broth microdilution method in presence of 120 uM carbonyl cyanide m-chlorophenyl-hydrazone; outline: as §2
[21] = system: Pseudomonas aeruginosa; test: Antimicrobial activity against Pseudomonas aeruginosa PAO1 after 16 to 20 hrs by broth microdilution method; outline: as §5
[22] = system: Pseudomonas aeruginosa; test: Antimicrobial activity against ampG deficient Pseudomonas aeruginosa PAK harboring pZY0901 conferring resistance to gentamycin after 16 to 20 hrs by broth microdilution method; outline: as §1
[23] = system: Pseudomonas aeruginosa; test: Antimicrobial activity against ampG, ampGh1 deficient Pseudomonas aeruginosa PAO1 after 16 to 20 hrs by broth microdilution method in presence of 120 uM carbonyl cyanide m-chlorophenyl-hydrazone; outline: as §2
[24] = system: Pseudomonas aeruginosa; test: Antimicrobial activity against ampG deficient Pseudomonas aeruginosa PAO1 harboring pZY0908 conferring resistance to gentamycin after 16 to 20 hrs by broth microdilution method; outline: as §1
[25] = system: Pseudomonas aeruginosa; test: Antimicrobial activity against ampG deficient Pseudomonas aeruginosa PAO1 harboring pZY0901 conferring resistance to gentamycin after 16 to 20 hrs by broth microdilution method; outline: as §1
[26] = system: Pseudomonas aeruginosa; test: Antimicrobial activity against ampD, ampDh2, ampDh3 and ampG deficient Pseudomonas aeruginosa PAO1 harboring pZY0901 conferring resistance to gentamycin after 16 to 20 hrs by broth microdilution method in presence of 120 uM carbonyl cyanide m-chlorophenyl-hydrazone; outline: as §2
[27] = system: Pseudomonas aeruginosa; test: Antimicrobial activity against ampG deficient Pseudomonas aeruginosa PAO1 after 16 to 20 hrs by broth microdilution method; outline: as §1
[28] = system: Pseudomonas aeruginosa; test: Antimicrobial activity against ampD, ampDh2, ampDh3 and ampG deficient Pseudomonas aeruginosa PAO1 harboring pZY0901 conferring resistance to gentamycin after 16 to 20 hrs by broth microdilution method; outline: as §1
[29] = system: Pseudomonas aeruginosa; test: Antimicrobial activity against ampD, ampDh2, ampDh3 and ampG deficient Pseudomonas aeruginosa PAO1 after 16 to 20 hrs by broth microdilution method; outline: as §1
[30] = system: Escherichia coli; test: Antimicrobial activity against kanamycin resistant Escherichia coli SNO301-1 harboring pEC1C carrying ampC, ampR from Enterobacter cloacae after 16 to 20 hrs by broth microdilution method; outline: as §4
[31] = system: Pseudomonas aeruginosa; test: Antimicrobial activity against ampGh1 deficient Pseudomonas aeruginosa PAK after 16 to 20 hrs by broth microdilution method; outline: as §1
[32] = system: Pseudomonas aeruginosa; test: Antimicrobial activity against ampD, […], ampDh2 deficient Pseudomonas aeruginosa PAO1 after 16 to 20 hrs by broth microdilution method; outline: as §1
[33] = system: Pseudomonas aeruginosa; test: Antimicrobial activity against ampG deficient Pseudomonas aeruginosa PAK harboring pZY0901 conferring resistance to gentamycin after 16 to 20 hrs by broth microdilution method in presence of 120 uM carbonyl cyanide m-chlorophenyl-hydrazone; outline: as §2
[34] = system: Pseudomonas aeruginosa; test: Antimicrobial activity against ampG, ampGh1 deficient Pseudomonas aeruginosa PAK after 16 to 20 hrs by broth microdilution method; outline: as §1
[35] = system: Pseudomonas aeruginosa; test: Antimicrobial activity against ampGh1 deficient Pseudomonas aeruginosa PAO1 after 16 to 20 hrs by broth microdilution method; outline: as §1
[36] = system: Pseudomonas aeruginosa; test: Antimicrobial activity against ampD, ampDh2, ampDh3 and ampG deficient Pseudomonas aeruginosa PAO1 harboring pUCP24 conferring resistance to gentamycin after 16 to 20 hrs by broth microdilution method; outline: as §1
[37] = system: Pseudomonas aeruginosa; test: Antimicrobial activity against ampG deficient Pseudomonas aeruginosa PAO1 harboring pUCP24 conferring resistance to gentamycin after 16 to 20 hrs by broth microdilution method in presence of 120 uM carbonyl cyanide m-chlorophenyl-hydrazone; outline: as §2
[38] = system: Escherichia coli; test: Antimicrobial activity against gentamycin resistant Escherichia coli SNO301-1 harboring pEC1C carrying ampC, ampR from Enterobacter cloacae after 16 to 20 hrs by broth microdilution method; outline: as §4

Structure (SMILES) | MIC [1] [µg/mL] | MIC [10] [µg/mL] | MIC [12] [µg/mL] | MIC [13] [µg/mL] | MIC [15] [µg/mL] | MIC [18] [µg/mL] | MIC [21] [µg/mL] | MIC [22] [µg/mL] | MIC [24] [µg/mL] | MIC [25] [µg/mL] | MIC [27] [µg/mL] | MIC [28] [µg/mL] | MIC [29] [µg/mL] | MIC [31] [µg/mL] | MIC [32] [µg/mL] | MIC [34] [µg/mL] | MIC [35] [µg/mL] | MIC [36] [µg/mL] | further results
CO/N=C(\C(=O)N[C@@H]1C(=O)N2C(C(=O)O)=C(COC(C)=O)CS[C@H]12)c1csc(N)n1 [CEFOTAXIME] | 4 (≈ 8.78 µM) | 8 (≈ 17.6 µM) | 8 (≈ 17.6 µM) | 8 (≈ 17.6 µM) | 8 (≈ 17.6 µM) | 256 (≈ 562 µM) | 16 (≈ 35.1 µM) | 512 (≈ 1120 µM) | 8 (≈ 17.6 µM) | 256 (≈ 562 µM) | 8 (≈ 17.6 µM) | 512 (≈ 1120 µM) | 4 (≈ 8.78 µM) | 8 (≈ 17.6 µM) | 512 (≈ 1120 µM) | 8 (≈ 17.6 µM) | 16 (≈ 35.1 µM) | 4 (≈ 8.78 µM) | MIC [2]: 4 µg/mL; MIC [3]: 8 µg/mL; MIC [4]: < 2 µg/mL; MIC [5]: 4 µg/mL; MIC [6]: 4 µg/mL; MIC [7]: 4 µg/mL; MIC [8]: 8 µg/mL; MIC [9]: 4 µg/mL; MIC [11]: 64 µg/mL; MIC [14]: 64 µg/mL; MIC [16]: 8 µg/mL; MIC [17]: 4 µg/mL; MIC [19]: 8 µg/mL; MIC [20]: 128 µg/mL; MIC [23]: 4 µg/mL; MIC [26]: 64 µg/mL; MIC [30]: 64 µg/mL (≈ 141 µM); MIC [33]: 256 µg/mL; MIC [37]: 4 µg/mL; MIC [38]: 32 µg/mL (≈ 70.3 µM)
CC(C)(O/N=C(\C(=O)N[C@@H]1C(=O)N2C(C(=O)[O-])=C(C[n+]3ccccc3)CS[C@H]12)c1csc(N)n1)C(=O)O [CEFTAZIDIME] | 1 (≈ 1.83 µM) | 1 (≈ 1.83 µM) | 1 (≈ 1.83 µM) | 1 (≈ 1.83 µM) | 1 (≈ 1.83 µM) | 32 (≈ 58.5 µM) | 1 (≈ 1.83 µM) | 32 (≈ 58.5 µM) | 1 (≈ 1.83 µM) | 16 (≈ 29.3 µM) | 1 (≈ 1.83 µM) | 32 (≈ 58.5 µM) | 1 (≈ 1.83 µM) | 1 (≈ 1.83 µM) | 32 (≈ 58.5 µM) | 1 (≈ 1.83 µM) | 1 (≈ 1.83 µM) | 1 (≈ 1.83 µM) | 
